Our source for the IC50 values is ChEMBL document CHEMBL1158037, “Taraxasterane- and ursane-type triterpenes from Nerium oleander and their biological activities” (J Nat Prod, 2006).

Bounds are passed on as bounds.

A short description of assay [1]: Cytotoxicity against human WI38 cells by WST-8 assay. The assay is classed as cell-based. Particulars: WI-38. Summed up:
(§1)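 Growth inhibition of WI-38, VA-13 and HepG2 cells, with Taxol and ADM as positive controls; IC50 taken as concentration giving 50% growth inhibition.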
A general note: Formazan colour is commonly taken as a measure of viable cells.

Assay [2] can be described thus: Cytotoxicity against human Hep G2 by WST-8 assay. Particulars: HepG2. The format is functional. The method, boiled down: as §1
For assay [3], the system named is A549. As to the kind of experiment: Antiinflammatory activity in human A549 cells assessed as inhibition of ICAM1 induction pretreated for 1 hr before IL1alpha challenge and incubated for 6 hrs in presence of IL1alpha. The format is functional, cell-based. Summed up:
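A549 cells (human lung carcinoma, used as endothelial model) exposed to a range of compound concentrations for 1 h, then IL-1α added and culture continued 6 h. ICAM-1 measured by primary and secondary antibodies plus enzyme substrate, absorbance at 415 nm. Triplicate cultures; IC50 reported.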

Assay [4] deals with A549. Briefly: Cytotoxicity against human A549 cells after 24 hrs by MTT assay. The assay is classed as functional, cell-based. As to conditions: A549, 24 h. Summed up:
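A549 cells incubated 24 h with serial dilutions of compound; viability (%) by MTT used to derive IC50. Triplicate cultures.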

Another assay has as its system WI-38 VA13. Briefly: Cytotoxicity against human VA-13 cells by WST-8 assay. The assay is classed as functional, cell-based. The method, boiled down:
as §1

With `C[C@H]1[C@H](C)CC[C@]2(C=O)CC[C@]3(C)C(=CC[C@@H]4[C@@]5(C)CC[C@H](O)C(C)(C)[C@@H]5CC[C@]43C)[C@H]12`, the IC50 (usually the concentration at which inhibition is half-maximal) was 94.7 µM in assay [1]; 99 µM in assay [2]; 158 µM in the assay on A549 [3]; 205 µM in the assay on A549 [4]; 85.4 µM in the assay on WI-38 VA13.

For the compound `C[C@H]1[C@H](C)CC[C@]2(O)CC[C@]3(C)C(=CC[C@@H]4[C@@]5(C)CC[C@H](O)C(C)(C)[C@@H]5CC[C@]43C)[C@H]12`, the IC50 was 20.1 µM in assay [1]; 21.1 µM in assay [2]; over 316 µM with A549 [3]; over 316 µM in the assay with A549 [4]; 108 µM with WI-38 VA13.

Regarding `CO[C@H]1O[C@@]2(C)CC[C@@]13CC[C@]1(C)[C@H](CC[C@@H]4[C@@]5(C)CC[C@H](O)C(C)(C)[C@@H]5CC[C@]41C)[C@H]3[C@@H]2C`, the IC50 in assay [1] stood at 11.8 µM; in assay [2] it was 10.3 µM; in the assay on A549 [3] it was 80 µM; in the assay on A549 [4] it was 76 µM; with WI-38 VA13 it was 11.7 µM.

Consider `C[C@H]1[C@@H]2[C@H]3CC[C@@H]4[C@@]5(C)CC[C@H](O)C(C)(C)[C@@H]5CC[C@@]4(C)[C@]3(C)CC[C@@]23C=C[C@]1(C)OC3`, for which the IC50 in assay [1] was 83.8 µM; in assay [2] it was 155 µM; with A549 [3] it was over 316 µM; in the assay on A549 [4], over 316 µM; in the assay on WI-38 VA13, 111 µM.
